Structures are written as SMILES.

Assay [1] has as its system Canis familiaris. Kind of assay: Mean arterial blood pressure (MABP) in an acutely instrumented anesthetized dog model at 0.03 mg/kg intravenous dose. It is filed as functional, Canis lupus familiaris. The method in brief: (§1)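 Adult mongrel dogs of either sex, anesthetized with pentobarbital 35 mg/kg IV and maintained by infusion at 5 mg/kg per h. Control data collected for 30 min. Drug given IV in saline (or dilute HCl/NaOH diluted with saline), 0.1 mL/kg over 1 min. Ascending doses, usually half-log apart, 10-30 min between doses, one compound per dog. Recorded LV dP/dtmax, heart rate and aortic pressure as % change from control.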

The subject of assay [2] is Canis familiaris. The experiment in a line: Mean arterial blood pressure (MABP) in an acutely instrumented anesthetized dog model at 0.01 mg/kg intravenous dose. The class given is functional, Canis lupus familiaris. The method in brief:
as §1

Assay [3] has as its system Canis familiaris. Kind of assay: Change from control in mean arterial blood pressure (MABP) in an acutely instrumented anesthetized dog model at […] intravenous dose.
Assay [4] concerns Canis familiaris. The experiment in a line: Myocardial contractility in an acutely instrumented anesthetized dog model at 0.01 mg/kg intravenous dose. It is filed as functional, Canis lupus familiaris, Myocardium. The following applies: dose 0.1 mg/kg, in the assay text read “0.1 mg/kg” for “0.01 mg/kg”. Summed up: as §1
Assay [5] concerns Canis familiaris. The experiment in a line: Mean arterial blood pressure (MABP) in an acutely instrumented anesthetized dog model at 0.1 mg/kg intravenous dose. The class given is functional, Canis lupus familiaris. The method in brief:
as §1

In assay [6] the test system is Canis familiaris. Kind of assay: Mean arterial blood pressure (MABP) in an acutely instrumented anesthetized dog model at 1 mg/kg intravenous dose. The class given is functional, Canis lupus familiaris. Summed up:
as §1

Assay [7] concerns Canis familiaris. The experiment in a line: Heart rate (HR) in an acutely instrumented anesthetized dog model at 1 mg/kg intravenous dose. The class given is functional, Canis lupus familiaris. The method in brief:
as §1

The subject of assay [8] is Canis familiaris. Kind of assay: Myocardial contractility in an acutely instrumented anesthetized dog model at 0.001 mg/kg intravenous dose. The class given is functional, Canis lupus familiaris, Myocardium. The method in brief: as §1
The test system of assay [9] is Canis familiaris. Kind of assay: Heart rate (HR) in an acutely instrumented anesthetized dog model at 0.1 mg/kg intravenous dose. The class given is functional, Canis lupus familiaris. Summed up:
as §1

The test system of assay [10] is Canis familiaris. The experiment in a line: Myocardial contractility in an acutely instrumented anesthetized dog model at 0.03 mg/kg intravenous dose. It is filed as functional, Canis lupus familiaris, Myocardium. Summed up: as §1
Assay [11] has as its system Canis familiaris. The experiment in a line: Myocardial contractility in an acutely instrumented anesthetized dog model at […] intravenous dose. The class given is functional, Canis lupus familiaris, Myocardium.
Assay [12] deals with Canis familiaris. Kind of assay: Heart rate (HR) in an acutely instrumented anesthetized dog model at […] intravenous dose. The class given is functional, Canis lupus familiaris.
For assay [13], the system named is Canis familiaris. Kind of assay: Myocardial contractility in an acutely instrumented anesthetized dog model at 1 mg/kg intravenous dose. It is filed as functional, Canis lupus familiaris, Myocardium. The method in brief:
as §1

The test system of assay [14] is Canis familiaris. The experiment in a line: Heart rate (HR) in an acutely instrumented anesthetized dog model at 0.03 mg/kg intravenous dose. It is filed as functional, Canis lupus familiaris. Summed up:
as §1

Assay [15] has as its system Canis familiaris. The experiment in a line: Heart rate (HR) in an acutely instrumented anesthetized dog model at 0.01 mg/kg intravenous dose. The class given is functional, Canis lupus familiaris. Summed up:
as §1

Assay [16] relates to Canis familiaris. The experiment in a line: Myocardial contractility in conscious dog model after 34-40 minutes at 0.1 mg/kg oral administration, range 5-10. It is filed as functional, Canis lupus familiaris, Myocardium. Summed up: (§2)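 Conscious, fasted adult mongrel dogs with surgically implanted devices for ECG, aortic pressure and flow, and LV pressure. Drug given by gavage as a solution or suspension, in single or multiple doses. Contractility recorded as % increase 34-40 min after dosing, with duration of response noted. Mean ± SEM; Student's t test, p < 0.05.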

Assay [17] has as its system Canis familiaris. The experiment in a line: Myocardial contractility in conscious dog model after 34-40 minutes at […] oral administration, activity >3 hr (p<0.05). It is filed as functional, Canis lupus familiaris, Myocardium.
For assay [18], the system named is Canis familiaris. The experiment in a line: Heart rate (HR) in an acutely instrumented anesthetized dog model at 0.001 mg/kg intravenous dose. It is filed as functional, Canis lupus familiaris. The method in brief: as §1
Assay [19] relates to Canis familiaris. The experiment in a line: Mean arterial blood pressure (MABP) in an acutely instrumented anesthetized dog model at 0.003 mg/kg intravenous dose. It is filed as functional, Canis lupus familiaris. Summed up: as §1
The test system of assay [20] is Canis familiaris. Kind of assay: Myocardial contractility in conscious dog model after 34-40 minutes at 1 mg/kg oral administration, activity >4 hr. It is filed as functional, Canis lupus familiaris, Myocardium. The method in brief:
as §2

Assay [21] concerns Canis familiaris. Kind of assay: Heart rate (HR) in an acutely instrumented anesthetized dog model at 0.003 mg/kg intravenous dose. The class given is functional, Canis lupus familiaris. Summed up: as §1
The test system of assay [22] is Canis familiaris. Kind of assay: Mean arterial blood pressure (MABP) in an acutely instrumented anesthetized dog model at 0.001 mg/kg intravenous dose. The class given is functional, Canis lupus familiaris. The method in brief: as §1
Assay [23] concerns Canis familiaris. The experiment in a line: Myocardial contractility in conscious dog model after 34-40 minutes at 1 mg/kg oral administration, activity 3-4 hr (p<0.05). The class given is functional, Canis lupus familiaris, Myocardium. Summed up: as §2
Where [24] appears, read: dose 0.01 mg/kg, in the assay text read “0.01 mg/kg” for “0.001 mg/kg”.

As for `Cc1nc(O)c(C#N)c(C)c1-c1ccc(-n2ccnc2)cc1`, the “MABP % change from control” value in the assay on Canis familiaris [1] is on record as -6. Moreover, the MABP change from control with Canis familiaris [2] was 0%; in the assay on Canis familiaris [3], -35%; in the assay on Canis familiaris [5], -17.5%; in the assay on Canis familiaris [6], -49%. The “Change from Control (LV dp/dt)” value with Canis familiaris [4] is 137%; in the assay with Canis familiaris [8] (setting [24]), 21%; in the assay with Canis familiaris [10], 86%; in the assay on Canis familiaris [11] it was 160%; with Canis familiaris [13] it was 135%. In addition, the HR change from control with Canis familiaris [7] stood at 26%; in the assay with Canis familiaris [9], 15%; with Canis familiaris [12], 16%; in the assay with Canis familiaris [14], 2%; with Canis familiaris [15], 1%.
As to `Cc1c(-c2ccc(-n3ccnc3)cc2)cnc(O)c1C#N`, the “MABP % change from control” value in the assay on Canis familiaris [1] was 4.7. The MABP change from control was 1.5% in the assay on Canis familiaris [2], 9.7% in the assay with Canis familiaris [3], 5.5% in the assay on Canis familiaris [5] and -2.5% in the assay on Canis familiaris [6]. The “Change from Control (LV dp/dt)” value in the assay on Canis familiaris [4] amounted to 21%; in the assay with Canis familiaris [8] (setting [24]) it was 2.5%; with Canis familiaris [10] it was 12%; in the assay on Canis familiaris [11], 54%; in the assay with Canis familiaris [13] it was 125.5%. The HR change from control in the assay on Canis familiaris [7] is 19.5%; in the assay on Canis familiaris [9], 4.5%; in the assay with Canis familiaris [12] it was 7.5%; in the assay with Canis familiaris [14], 2%; in the assay on Canis familiaris [15], -0.5%.
Consider `Cc1nc(O)ccc1-c1ccc(-n2ccnc2)cc1`, for which, in the assay with Canis familiaris [1], the “MABP % change from control” value was -2. Further, the MABP change from control in the assay with Canis familiaris [2] was -2.5%; with Canis familiaris [3], -20%; with Canis familiaris [5] it was -9.5%; in the assay with Canis familiaris [6] it was -19.5%. Further, the “Change from Control (LV dp/dt)” value with Canis familiaris [4] stood at 109%; in the assay on Canis familiaris [8] (setting [24]), 36%; with Canis familiaris [10] it was 85%; with Canis familiaris [11], 121%; in the assay on Canis familiaris [13], 122%. The HR change from control in the assay with Canis familiaris [7] amounted to 29%; with Canis familiaris [9], 17%; with Canis familiaris [12], 26%; in the assay with Canis familiaris [14] it was 9%; in the assay on Canis familiaris [15] it was 3%.
As to `Cc1nc(O)c(C#N)cc1-c1ccc(-n2ccnc2)cc1`, the “MABP % change from control” value in the assay on Canis familiaris [1] is -2.2. Further, the results for the Increase contractility in the assay on Canis familiaris [16], with Canis familiaris [17] and with Canis familiaris [20] were 10%, 35% and 75%, respectively. For the same molecule, the MABP change from control with Canis familiaris [2] is 0.75%; in the assay on Canis familiaris [19], 1.7%; with Canis familiaris [5] it was -9.7%. In addition, the “Change from Control (LV dp/dt)” value is 154% with Canis familiaris [4], 4.5% with Canis familiaris [8], 50.3% with Canis familiaris [8] (setting [24]) and 122.7% with Canis familiaris [10]. Further, the HR change from control with Canis familiaris [18] was determined as 1%; with Canis familiaris [9] it was 34.7%; in the assay on Canis familiaris [14], 14%; in the assay on Canis familiaris [21], 3%; in the assay with Canis familiaris [15], 4.5%. In the assay with Canis familiaris [22], the MABP is -1.
As to `Cc1nc(O)c(N)cc1-c1ccc(-n2ccnc2)cc1`, the “MABP % change from control” value in the assay on Canis familiaris [1] was found to be 1. For the same molecule, the MABP change from control in the assay on Canis familiaris [2] is 0.5%; in the assay on Canis familiaris [3], -17.5%; with Canis familiaris [5] it was -5%; in the assay with Canis familiaris [6] it was -27.5%. In addition, the “Change from Control (LV dp/dt)” value was found to be 134.5% in the assay with Canis familiaris [4]; 24.5% with Canis familiaris [8] (setting [24]); 80.5% in the assay on Canis familiaris [10]; 125.5% in the assay with Canis familiaris [11]; 105.5% in the assay with Canis familiaris [13]. The HR change from control was 22% in the assay on Canis familiaris [7]; 18% in the assay on Canis familiaris [9]; 21.5% in the assay with Canis familiaris [12]; 12% in the assay with Canis familiaris [14]; -1.5% in the assay with Canis familiaris [15].
`Cc1c(-c2ccc(-n3ccnc3)cc2)cc(C#N)c(=O)n1C`: the “MABP % change from control” value in the assay on Canis familiaris [1] is 1. Besides, the MABP change from control with Canis familiaris [2] was found to be 2%; in the assay with Canis familiaris [3], 1.5%; in the assay with Canis familiaris [5] it was 2%; in the assay with Canis familiaris [6] it was 0.5%. Further, the “Change from Control (LV dp/dt)” value in the assay with Canis familiaris [4] is 16%; in the assay on Canis familiaris [8] (setting [24]), 8%; in the assay on Canis familiaris [10], 10%; in the assay on Canis familiaris [11], 18%; in the assay on Canis familiaris [13], 39%. Further, the HR change from control in the assay with Canis familiaris [7] was found to be 3%; with Canis familiaris [9], 3%; in the assay with Canis familiaris [12], 2%; in the assay on Canis familiaris [14] it was 0%; in the assay on Canis familiaris [15], 1%.
Take `Cc1[nH]c(=O)c(C#N)cc1-c1ccncc1` [MILRINONE]: in the assay on Canis familiaris [1], the “MABP % change from control” value was -8. The MABP change from control is -2% in the assay on Canis familiaris [2], -19.9% with Canis familiaris [3], -13% in the assay on Canis familiaris [5] and -36.9% in the assay with Canis familiaris [6]. Moreover, the “Change from Control (LV dp/dt)” value stood at 113% in the assay on Canis familiaris [4]; 30.5% in the assay with Canis familiaris [8] (setting [24]); 77.5% in the assay with Canis familiaris [10]; 142.5% with Canis familiaris [11]; 148.5% in the assay with Canis familiaris [13]. Further, the HR change from control with Canis familiaris [7] is 48.5%; in the assay with Canis familiaris [9] it was 27%; with Canis familiaris [12], 39.2%; in the assay with Canis familiaris [14], 13.5%; in the assay with Canis familiaris [15], 3%. The molecule also registered an Increase contractility in the assay with Canis familiaris [23] of 45%.

The values above are taken from ChEMBL document CHEMBL1123756, “Cardiotonic agents. 5. 1,2-Dihydro-5-[4-(1H-imidazol-1-yl)phenyl]-6-methyl-2-oxo-3- pyridinecarbonitriles and related compounds. Synthesis and inotropic activity” (J Med Chem, 1987).
